# Experimental data from PMC5161706 (Clinical cancer research : an official journal of the …, 2016).
# Columns and labels:
# [1] = Single rapamycin dose pharmacokinetic study, whole blood levels; format: in vivo, mice
# Procedure, shortened: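 Naive female athymic nude mice, 8-10 weeks old, received a single 5mg/kg IP dose (n=3 per condition). Whole blood was sampled at 0, 1, 2, 6, 24 and 48 h and quantified by validated LC/MS/MS. Parameters were derived noncompartmentally: Cmax and trough read directly from the data, AUC by the log-linear trapezoidal method.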
# [2] = system: phosphorylation of p70S6K (Thr389); assay: Immunoblot for phospho- and total p70S6K in K7M2 cells; format: cell-based, murine; conditions: concentrations as low as 0.1μM, 4 hours, immunoblot (Fig 3A)
# [3] = system: phosphorylation of p70S6K (Thr389); assay: Immunoblot for phospho- and total p70S6K in MG63.3 cells; format: cell-based, human; conditions: concentrations as low as 0.1μM, 4 hours, immunoblot (Fig 3A)
# [4] = system: MG63.3 cells; assay: Spontaneous; format: in vivo, human; conditions: orthotopically injected MG63.3 cells, 5mg/kg daily IP (Fig 6D)
# Procedure, shortened: (§1)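 Cells were injected para-osseously into the proximal tibia: K7M2 into female BALB/c mice, human lines into female SCID-beige mice, 8-10 weeks old; MNNG at 1x10^6 cells. Mice received 5mg/kg IP rapamycin or vehicle daily, 5 days/week. Tumours were measured every 3-4 days and limbs amputated at 1.5-1.7 cm3. Survival ran from amputation, with metastasis confirmed at necropsy; Kaplan-Meier analysis, Gehan-Breslow-Wilcoxon test.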
# [5] = system: K7M2 cells; assay: In vitro ds-SL-mCherry reporter expression; format: cell-based, murine; conditions: 1μM rapamycin, 5 days in culture (Fig 4A)
# [6] = system: K7M2 cells; assay: Spontaneous; format: in vivo, murine; conditions: orthotopically injected K7M2 cells, 5mg/kg daily IP (Fig 6C)
# Procedure, shortened: as §1
# [7] = system: MG63.3 cells; assay: In vitro ds-SL-mCherry reporter expression; format: cell-based, human; conditions: 1μM rapamycin, 5 days in culture (Fig 4B)
# [8] = system: MNNG cells; assay: Spontaneous; format: in vivo, human; conditions: orthotopically injected MNNG cells, 5mg/kg daily IP (Fig 6E)
# Procedure, shortened: as §1
# [9] = system: MG63.3 cells; assay: Ex vivo lung culture metastatic outgrowth, MG63.3; format: cell-based, human
# Procedure, shortened: (§2)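 Tumor cells were tail-vein injected, and lung sections were then cultured ex vivo. K7M2 cells were grown in female BALB/c mice and MG63.3 in female SCID-beige mice, 8-10 weeks old. Culture media held a final 0.1uM or 1uM rapamycin, or volume-matched DMSO, refreshed every 2 days. Eight sections were imaged per condition. Burden was total GFP+ area per section normalised to day 0.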
# [10] = system: K7M2 cells; assay: Ex vivo lung culture metastatic outgrowth, K7M2; format: cell-based, murine
# Procedure, shortened: as §2
structure (smiles),measurement,setting,value
CO[C@H]1C[C@@H]2CC[C@@H](C)[C@@](O)(O2)C(=O)C(=O)N2CCCC[C@H]2C(=O)O[C@H]([C@H](C)C[C@@H]2CC[C@@H](O)[C@H](OC)C2)CC(=O)[C@H](C)/C=C(\C)[C@@H](O)[C@@H](OC)C(=O)[C@H](C)C[C@H](C)/C=C/C=C/C=C/1C [rapamycin],AUC/dose equivalent value,"[1]; mice, 5mg/kg IP, noncompartmental methods, predicted sufficient to inhibit p70S6K phosphorylation and exert anti-metastatic activities","3,555 [ng*hr/ml]/[mg/kg]"
same,whole blood concentration maintained,"[1]; naïve mice, single IP dose of 5mg/kg, for 24hrs (Fig 3C)",above 0.1 μM
same,inhibition of phosphorylation of p70S6K,[2],effectively inhibited phosphorylation of p70S6K
same,inhibition of phosphorylation of p70S6K,[3],effectively inhibited phosphorylation of p70S6K
same,survival of mice from time of limb amputation,[4],significantly prolonged survival
same,effect on ds-SL-mCherry reporter expression in vitro,[5],no effect on reporter expression
same,survival of mice from time of limb amputation,[6],significantly prolonged survival
same,effect on ds-SL-mCherry reporter expression in vitro,[7],no effect on reporter expression
same,survival of mice from time of limb amputation,[8],significantly prolonged survival
same,metastatic outgrowth in ex vivo lung culture,"[9]; MG63.3, 0.1μM rapamycin (Fig 5D, 5E)",robustly inhibited metastatic outgrowth
same,metastatic outgrowth in ex vivo lung culture,"[9]; MG63.3, 1μM rapamycin (Fig 5D, 5E)",robustly inhibited metastatic outgrowth
same,metastatic outgrowth in ex vivo lung culture,"[10]; K7M2, 0.1μM rapamycin (Fig 5B, 5C)",robustly inhibited metastatic outgrowth
same,metastatic outgrowth in ex vivo lung culture,"[10]; K7M2, 1μM rapamycin (Fig 5B, 5C)",robustly inhibited metastatic outgrowth
